Compound activity (PubChem BioAssay)
Shown are actives, neighbours in structure and some others; about 3.8% of the full set was active somewhere.
INS promoter inh: inhibitors of insulin promoter-driven GFP, primary screen, imaging, TRM-6 cells (human fetal islet line), eGFP reporter, cell count. reporter expression induced with tamoxifen. inhibition, % at 2 µM. actives 0.9% (n = 130,000). AID 1273, 2008;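 active = inhibition above the mean plus 3 SD, with well images judged a real hit on visual review, cut at about 60% in these data, passing the limit was not always enough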
RAM network inh: inhibitors of the yeast RAM network, primary screen, dse1pr::URA3 reporter, 5-FOA selection; S. cerevisiae dse1pr::URA3 reporter, 5-FOA growth OD615, 2 d; analog-sensitive cbk1-as2 kinase mutant strain; actives 1.8% (n = 190,000); AID 868, 2007; inhibition, % at 50 µM;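 active = inhibition above a set limit, 3 SD over mean compound inhibition, cut at about 8.4% in these data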;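 note: 0% = DMSO-only wells with no growth and 100% = 10 µM 1-NA-PP1 full growth; inhibition rescues growth on 5-FOA so higher OD means more RAM inhibition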
NPY-Y2 antag: NPY-Y2 receptor antagonists, primary screen, cell-based; Neuropeptide Y receptor type 2 (Homo sapiens), P49146; NPY-Y2 expressing cells, antagonist mode; inhibition, % at 2.7 µM; actives 0.99% (n = 140,000); AID 793, 2007; in the data active = inhibition above about 17%;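 note: 0% = vehicle with agonist challenge and 100% = reference antagonist with challenge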
Target sequence (P49146 whole entry, looked up): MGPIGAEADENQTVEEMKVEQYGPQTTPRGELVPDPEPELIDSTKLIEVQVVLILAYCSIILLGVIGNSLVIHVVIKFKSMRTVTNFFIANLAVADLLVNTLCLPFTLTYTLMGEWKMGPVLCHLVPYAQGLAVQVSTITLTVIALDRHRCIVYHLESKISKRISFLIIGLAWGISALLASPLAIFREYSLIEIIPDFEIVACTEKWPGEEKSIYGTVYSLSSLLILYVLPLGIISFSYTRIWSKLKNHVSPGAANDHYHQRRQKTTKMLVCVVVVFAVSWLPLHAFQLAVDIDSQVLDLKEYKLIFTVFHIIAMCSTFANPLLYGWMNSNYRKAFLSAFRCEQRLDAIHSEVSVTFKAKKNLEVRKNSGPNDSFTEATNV
NPY-Y2 PAM-ag: NPY-Y2 potentiators or agonists, primary screen, cell-based. Neuropeptide Y receptor type 2 (Homo sapiens), P49146. cells expressing NPY-Y2, potentiator/agonist read-out. activation, % at 3.6 µM. actives 0.45% (n = 220,000). AID 1359, 2008; in the data active = activation above about 27%;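 note: cells stimulated with NPY near EC25 plus isoproterenol at EC100; 0% = vehicle plus submaximal agonist and 100% = vehicle plus saturating agonist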
NPY-Y1 antag: NPY-Y1 receptor antagonists, primary screen, cell-based. Neuropeptide Y receptor type 1 (Homo sapiens), P25929. actives 1% (n = 200,000). inhibition, % at 3.6 µM. HEK293-CNG Y1 cells, membrane potential fluorescence; NPY at EC95, then isoproterenol;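 active = inhibition above the campaign mean inhibition of all tested compounds plus 3 SD, cut at about 20% in these data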;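 note: 0% = DMSO wells given NPY plus isoproterenol and 100% = isoproterenol alone without NPY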
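Assay system: HEK293 Y1/CNG channel cell line; Doses: single compound dose of 3.6 µM, 0.4% DMSO; Timing: dye 3 h, compound 60 min room temperature, stimulation 45 min; Technique: Membrane-potential fluorescent dye readout; Measure: % inhibition of NPY effect.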
NPY1 pot ag: NPY-Y1 receptor potentiators or agonists, primary screen, cell-based; Neuropeptide Y receptor type 1 (Homo sapiens), P25929; NPY-Y1 expressing cells, potentiator/agonist activation; activation, % at 3.6 µM; actives 0.37% (n = 220,000); in the data active = activation above about 33%, passing the limit was not always enough;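 note: cells stimulated with NPY at EC10 then isoproterenol at EC100; 0% = low agonist plus stimulus and 100% = saturating agonist plus stimulus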
Starred values were filed as active, the others as inactive; · = no result shown.

SMILES	INS promoter inh	RAM network inh	NPY-Y2 antag	NPY-Y2 PAM-ag	NPY-Y1 antag	NPY1 pot ag
O=C(Cn1cc([N+](=O)[O-])cn1)N1CCc2ccccc2C1	-14	2	·	6	2	16
C=CCN1C(=O)C(Cc2ccc(Br)cc2)S/C1=N\N=C\c1ccco1 (centres undefined)	·	10.0*	4	-10	5	-14
Nc1ccc2nc(SCC(=O)N3CCOCC3)sc2c1	80*	1	·	-3	2	-2
CCOc1ccc(N(CC(=O)Nc2cccc(N(C)S(C)(=O)=O)c2)S(=O)(=O)c2ccccc2)cc1	-8	9.6*	1	3	-1	14
CCc1cccc(NC(=O)C2CCCC2)c1	5	0	6	-18	3	-17
Cc1nc(S(=O)(=O)Cc2ccccc2)nc2c1CCC2	43	0	·	8	7	12
O=C(CC1C(=O)NCCN1Cc1ccccc1C(F)(F)F)NCCn1cccn1 (centres undefined)	·	2	·	-8	-2	-4
COCCn1c(=NC(=O)c2cc(-c3cccs3)nc3ccccc23)sc2cc(S(N)(=O)=O)ccc21	-32	5	-3	15	-8	8
CCOC(=O)Nc1nc(-c2ccccc2)c(C(=O)c2ccc(Cl)cc2)s1	-83	1	20*	-48	40*	-37
CCn1c(CNC(=O)Cc2ccc(OC)cc2)nnc1SCC(=O)c1ccccc1	·	1	·	0	2	-1
CCN1C(=O)/C(=C\N2CCCCCC2)SC1=S	·	1	4	-4	-9	10
Cc1ccc(NC(=O)CCSCCC(=O)Nc2ccc(C)c(C)c2)cc1C	-3	9.8*	-4	-5	-9	11
COc1ccccc1OCCCn1c(C)c(C#N)c2ccccc21	-29	11*	4	3	10	-21
Cc1ccc(S(=O)(=O)CCC(=O)OCC(=O)c2ccc(C)c(C)c2)cc1	-13	11*	4	0	4	-5
Cc1ccc(NC(=O)c2sc3nc(CCl)[nH]c(=O)c3c2C)c(C)c1	25	1	·	-2	1	9
CNC(=S)N(CCc1ccc(S(N)(=O)=O)cc1)C1CC(=O)N(c2ccccc2F)C1=O (centres undefined)	·	9.4*	·	-3	6	2
Cc1ccc(S(=O)(=O)n2nccc2-c2c(-c3ccc(Cl)cc3)noc2C)cc1	·	·	·	4	·	9
Nc1nonc1C(=O)NCCNCc1c(OCc2ccccc2F)ccc2ccccc12	-277	2	50*	-31	34*	-69
CCOC(=O)c1nnn(-c2nonc2N)c1COc1cc(C)c(Cl)c(C)c1	-7	·	17	-19	22*	-35
Nc1[nH]n2c(=O)cc(-c3ccccc3)nc2c1N=Nc1ccc2c(c1)OCO2	·	10*	·	-11	8	-1
Cc1ccc(Nc2nc3ccccc3nc2-n2nc(C)cc2C)cc1	·	8.7*	2	-2	-1	-6
CCn1c(CNC(=O)Cc2ccc(OC)cc2)nnc1SCC(=O)Nc1ccc(C(=O)O)cc1	·	8.8*	·	-12	-2	-10
c1ccc(-n2nnnc2SCc2cccc(CSc3nnnn3-c3ccccc3)n2)cc1	19	8.9*	5	-14	4	-25
[O-][N+]1=c2ccc(Nc3ccccc3)cc2=NC12CCCCC2	·	5	1	14	7	-3
COC(=O)C1=C(C)N=C2SC(C#N)=C(N)N2C1c1cccc(OC)c1 (centres undefined)	100*	2	3	9	-5	15
SMILES	INS promoter inh	RAM network inh	NPY-Y2 antag	NPY-Y2 PAM-ag	NPY-Y1 antag	NPY1 pot ag
CC(Oc1ccc(Cl)cc1)c1ccnn1S(=O)(=O)c1ccc(Cl)cc1 (centres undefined)	-67	3	22*	-20	21*	-9
Cc1noc(/C=C/N(C)C)c1S(=O)(=O)N1CCCC(C(=O)NC(C)c2ccccc2)C1 (centres undefined)	·	0	0	3	-3	25
O=C(c1ccc2c(c1)N(Cc1cccc(Cl)c1)C(=O)c1ccccc1S2(=O)=O)N1CCN(c2ccccn2)CC1	-67	0	·	11	-4	11
Cn1nccc1C(=O)OCC(=O)Nc1nc(-c2ccccc2)cs1	·	9.4*	4	-1	0	4
COc1ccccc1CNCC(=O)Nc1cc(S(=O)(=O)N2CCCCCC2)ccc1Cl	·	·	·	-17	·	-22
CCC[N+](CC#Cc1ccccc1)(CCC)CC(=O)c1ccc(Cl)cc1	·	1	19*	3	29*	1
CCOCCCn1c(C)nc2c(c1=O)c1nc3ccccc3nc1n2-c1ccc2c(c1)OCCO2	·	·	·	3	·	-11
CCc1cccc(NC(=O)CCSCCC(=O)Nc2cccc(CC)c2)c1	-90	9.9*	2	8	0	6
CC(C)[C@H](NC(=O)NCc1ccc(F)cc1)C(=O)O	·	·	·	-9	·	-11
CCOC(=O)c1cc2occc2n1Cc1c(F)cccc1Cl	-43	4	7	11	3	-29
CCN(C(=O)CCN1C(=O)c2ccccc2C1=O)C1CCCCC1	·	0	4	6	5	0
Brc1ccccc1-c1nnc(SCc2nc3ccccc3s2)o1	0	8.6*	9	-10	11	-32
N#CCCN(C(=O)COc1ccc(F)cc1Br)c1ccccc1F	-45	1	·	8	-1	6
Cc1ccc(C2(c3ccc(C)cc3)CC2C(=O)NCc2cccnc2)cc1 (centres undefined)	·	1	·	-17	-3	14
CCCNS(=O)(=O)c1ccc(OCC(=O)Nc2ccc3c(c2)OCO3)cc1	·	1	·	-5	6	-14
O=C(NCCCn1ccnc1)c1ccc(N2CCCCCC2)c([N+](=O)[O-])c1	·	0	·	-9	-6	-11
Nc1c(S(=O)(=O)c2ccccc2)nnn1-c1ccccc1	20	0	3	1	-10	1
O=C(Cn1nc(-c2ccccc2)c2ccccc2c1=O)Nc1cccnc1	77*	2	1	-3	5	16
COC(=O)[C@H]1C[C@@H]1[C@H](NC(=O)c1cnccn1)c1ccccc1	0	1	1	84*	2	23
CC(NC(=O)c1ccccc1)c1ccc(Br)cc1 (centres undefined)	88*	2	·	-4	3	-10
O=C(CN(Cc1ccccc1)C(=O)CSc1nnc(COc2ccccc2)o1)NC1CCCC1	73	8.6*	2	-6	1	-12
c1ccc(CCn2c(C3CC3)nc3ccccc32)cc1	-59	2	10	-6	2	3
Clc1ccc(Cn2cccc2C2=NCCO2)cc1	31	4	6	-12	6	-55
